ABCB6 inh MLPCN – blocks the human ABCB6 transporter; K562-ABCB6 porphyrin accumulation, flow cytometry, 1 h; active compounds read low; AID 602162; 0.19% of 360,000 active; fluorescence ratio to DMSO, % at 10 µM; Q9NP58;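 active means fluorescence ratio to DMSO below 75%, the collection mean minus 3 SD; inconclusive means too few cells collected in the well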;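 further: signal is porphyrin accumulated inside mitochondria; lower ratio means ABCB6 inhibition with less porphyrin fluorescence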
Myeloid diff MLP – compounds promoting myeloid differentiation. ER-HoxA9 myeloid progenitors, lysozyme-GFP differentiation, flow cytometry. calls only at 10 µM. 1% of 360,000 active;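 active means normalized GFP-positive differentiation at or above the plate's own cutoff, the solvent-only control mean plus 3 SD; inconclusive means no clear call, values can overlap the other calls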;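 further: cells exposed to compound for four days before flow analysis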
Xi reactivation – X-chromosome reactivation activator. activation, % at 7.58 µM. XiGFP mouse fibroblasts, % GFP-positive cells imaging, 3 d; cells co-treated with 5-aza-dC sensitizer; scaled so ellipticine positive control = 100%. 0.055% of 360,000 active. AID 743238;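 active means mean normalized replicate activation at least 10% and every replicate at or above 10%; inconclusive means only one of the two criteria met; inactive means mean below 10% and not all replicates reach 10%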
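Assay system: SV40-immortalized XiGFP fibroblast cells, line 68-5-11; buffer or medium: DMEM plus 5-aza-dC sensitizer; compound: one concentration, pinned; timing: compounds 3 days, fix/stain 15 min at room temperature; benchmarks: positive control ellipticine, 6 µM final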
Calls only; - = inactive; ? = inconclusive; . = no result given; + = active, no number. Many of the other results were omitted from the sample, so hits are more common in it than they were.

SMILES	ABCB6 inh MLPCN	Myeloid diff MLP	Xi reactivation
O=C(Nc1ccc2c(c1)CCCN2C(=O)c1cccs1)c1ccccc1	-	+	-
COC(=O)c1c(NC(=O)COC(=O)CCNS(=O)(=O)c2ccc(NC(C)=O)cc2)sc(C)c1C	-	-	-
COc1ccc(CN(C)C[C@H]2Oc3ccc(NS(=O)(=O)c4cccs4)cc3CC(=O)N([C@H](C)CO)C[C@@H]2C)cc1	.	.	-
CCN(CC)S(=O)(=O)c1ccc(NC2c3ccccc3C(=O)N2CCN2CCOCC2)cc1 (stereo not given)	-	+	-
CCN(c1ccccc1)S(=O)(=O)c1cc(C(=O)Nc2ccc(F)c(F)c2)ccc1F	-	+	-
O=C(Nc1nc2ccccc2s1)C1c2ccccc2Oc2ccccc21	-	+	-
C[C@@H]1CN([C@@H](C)CO)C(=O)Cc2cc(NC(=O)CCCN(C)C)ccc2O[C@H]1CN(C)Cc1ccc(Oc2ccccc2)cc1	.	.	-
Cc1c(C(=O)Nc2cc(F)ccc2F)sc2nc3n(c(=O)c12)CCCCC3	-	-	-
COc1ccc(C(=O)c2oc3ccc(OC)cc3c2N)cc1	-	-	-
COc1ccc(C(=O)N=c2sc3c(C)ccc(OC)c3n2C)cc1	-	+	-
COc1ccc2c3c(n(C)c2c1)[C@@H](CO)N(C(=O)Nc1ccc(F)cc1)CC31CN(C)C1	.	.	-
CCc1ccc(/C(C)=N\Nc2ccc([N+](=O)[O-])cc2)cc1	-	+	.
COc1ccc(CNC(=O)c2cc(C3CC3)nc3c2cnn3C(C)C)cc1	-	-	-
CC(C)NC(=O)Nc1ccc2c(c1)C(=O)N(C)[C@@H]1CC[C@H](CC(=O)NCC(F)(F)F)O[C@@H]1CO2	.	.	-
CN1CCN(c2ccc(NC(=O)c3ccc(C(F)(F)F)cc3)cn2)CC1	-	-	-
CCC(=O)N1CC[C@@H]2[C@@H](CO)Nc3ccc(-c4ccc(OC)cc4)cc3[C@@H]21	.	.	-
O=C(C[C@@H]1C=C[C@H](NC(=O)Nc2cccc(F)c2)[C@@H](CO)O1)NCC1CC1	.	.	-
CCS(=O)(=O)Nc1ccc2c(c1)C(=O)N(C)[C@@H]1CC[C@H](CC(=O)NC)O[C@@H]1CO2	.	.	-
C[C@@H]1CCCCO[C@@H](CN(C)C(=O)CCCN(C)C)[C@H](C)CN([C@@H](C)CO)C(=O)c2cc(NC(=O)NC3CCCCC3)ccc2O1	.	.	-
COCCNC(=O)C[C@@H]1C[C@@H]2c3cc(NS(C)(=O)=O)ccc3O[C@@H]2[C@@H](CO)O1	.	.	-
CC(=O)Nc1ccc(Nc2nnc(-c3ccc(C)c(S(N)(=O)=O)c3)c3ccccc23)cc1	-	-	-
Cc1oc(-c2ccc(Cl)cc2)nc1CN1CCCC(C(=O)NCc2ccco2)C1 (stereo not given)	-	+	.
O=C(Nc1cnc2ccccc2c1)N1CCCCC1	-	-	.
CCC(=O)N1C[C@H](C)[C@H](OC)CN(C)C(=O)c2cc(NC(=O)NC(C)C)ccc2OC[C@H]1C	.	.	-
COCC(=O)N1[C@H](C#N)[C@H](c2ccc(-c3cccc(F)c3)cc2)[C@@H]1CO	.	.	-
SMILES	ABCB6 inh MLPCN	Myeloid diff MLP	Xi reactivation
C[C@@H]1CN([C@@H](C)CO)C(=O)Cc2cc(NC(=O)CCCCCC(=O)Nc3ccccc3N)ccc2O[C@@H]1CN(C)C(=O)Nc1ccc2c(c1)OCO2	.	.	-
CCCN1CCc2c(sc(NC(=O)c3ccc(S(=O)(=O)N(C)c4ccccc4)cc3)c2C(N)=O)C1	-	+	.
COc1ccccc1CCNC(=O)Cn1ccc2cc(S(=O)(=O)N3CCC(C)CC3)ccc21	-	+	-
C[C@H]1CN([C@@H](C)CO)C(=O)Cc2cc(NC(=O)Cn3cnnn3)ccc2O[C@H]1CN(C)Cc1ccc(Oc2ccccc2)cc1	.	.	-
Cc1nc(C)c(C(=O)OCC(=O)Nc2ccccc2SCC#N)s1	-	+	-
CCCN1CCc2c(sc(NC(=O)c3ccc(S(=O)(=O)N4CCN(C(=O)OCC)CC4)cc3)c2C(N)=O)C1	-	+	-
CCCCCCSc1ccc(-c2nc3cnccn3c2NCCCC)cc1	-	+	-
COc1ccc(C=C2NC(=S)NC2=O)cc1	-	-	-
O=C(O)c1ccc(NC2=C(Cl)C(=O)c3ccccc3C2=O)cc1	-	-	-
COc1ccc(C2NCCc3c2[nH]c2ccccc32)cc1COc1ccc(F)cc1 (stereo not given)	-	+	-
O=C(O)C[C@@H]1C[C@@H]2c3cc(NC(=O)C4CCOCC4)ccc3O[C@@H]2[C@@H](CO)O1	.	.	-
CC(=O)Nc1ccc(NC(=O)CCS(=O)(=O)c2ccc3c(c2)oc(=O)n3C)cc1	-	-	-
